The entries come from a sample that favours hits as a whole.
L major viab: Leishmania major promastigote growth inhibition; inhibition, % at 10 µM; actives 9% (n = 200,000); Leishmania major promastigotes, resazurin fluorescence viability; in the data active = inhibition above about 50%;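 also: promastigotes grown with compound for 44 hours at 28 °C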
Dynein cargo inh: dynein cargo transport inhibition; 3617.4 mouse cells, GR-EGFP nuclear translocation imaging; test concentration mostly 20 µM; stimulated with dexamethasone, 1 µM; hits give low values; z-score, hits read low; actives 0.47% (n = 220,000);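 active = plate z-score of nuclear minus cytoplasmic receptor signal below a set negative limit, without overly bright fluorescence or cell loss, cut at about -3.5 in these data, passing the limit was not always enough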;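 also: z-score of nuclear minus cytoplasmic ring GR-EGFP intensity difference per well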
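Buffer or medium: tet-free medium with charcoal-stripped serum / Also added: dexamethasone agonist, 1.0 µM final, for 30 min / Timing: induction 48 h, compound 1 h, agonist 30 min / Measured by: high-content fluorescence imaging after fixation / Read-out: nuclear-to-cytoplasmic GR-EGFP distribution per well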
CHOP inhibitor: CHOP inhibition in unfolded protein response. CHO-K1 CHOP-promoter luciferase, tunicamycin-induced, 15-18 h. inhibition, % at 10 µM. actives 3.8% (n = 220,000). AID 2732;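 active = compounds that reduced the stress-induced luciferase reporter signal by more than about 70% of percent inhibition, limit read from the data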
UPR CHOP act: activators of apoptotic arm of unfolded protein response (CHOP); CHO-CHOP luciferase reporter, UPR activation, luminescence; percent of tunicamycin response over DMSO baseline; activation, % at 10 µM; actives 0.34% (n = 330,000); AID 449763;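 active = at 10 µM dose, activation of 40% or more, normalized to positive control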
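System: CHO-CHOP luciferase reporter cell line; amount: 500 cells/well; buffer or medium: F12 medium containing 10% fetal bovine serum; incubation: 6 h compound exposure at 37 °C after overnight seeding; measured by: luciferase luminescence after 10 min with Steady-Glo reagent; evaluation: % reporter activation, DMSO baseline versus tunicamycin full activation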
T cruzi inh: blocks replication of Trypanosoma cruzi. T. cruzi beta-gal in NIH3T3, luminescence, 90 h. inhibition, % (no concentration beside the values). actives 1.4% (n = 300,000). AID 1885;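 active = mean inhibition across valid replicates above about 55%, limit read from the data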;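 also: signal also drops with host cell toxicity which is not excluded here; higher percent means less beta-gal luminescence so fewer parasites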
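System: mouse NIH/3T3 fibroblasts infected with β-gal-expressing T. cruzi Tulahuen C4 / Input: NIH/3T3 cells, 5,000 per well / Buffer or medium: Low-serum DMEM with 2% FBS / Probe or stimulus: 5000 reporter trypomastigotes per well / Schedule: ≥90 h infection period, 3 h prior cell attachment / Measured by: GalScreen luminescence, 60 min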
XBP1 UPR activ: activators of adaptive arm of unfolded protein response (XBP1); AID 463104; activation, % at 20 µM; actives 0.33% (n = 330,000); CHO-XBP1 luciferase reporter, IRE1-XBP1 UPR activation, luminescence; percent of tunicamycin response, DMSO as zero;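 active = versus positive control, 20 µM dose yields 30% or more activation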
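Test system: CHO-XBP1 luciferase reporter cells | Buffer or medium: Serum-containing F12 medium, 10% FBS | Schedule: 6 h compound exposure at 37 °C, 5% CO2 | Detection: Steady-Glo luciferase glow luminescence, 10 min after reagent addition | Read-out basis: Activation, % of tunicamycin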
Hits are given with their value; 0 = inactive; - = no result shown.

SMILES	L major viab	Dynein cargo inh	CHOP inhibitor	UPR CHOP act	T cruzi inh	XBP1 UPR activ
COc1ccc([C@H]2CC(=O)C=C(c3cc(OC)ccc3OC)C2)cc1	-	-	-	0	-	0
N=c1n(CC(=O)O)c2ccccc2n1Cc1ccccc1Cl	0	0	0	0	0	0
Cc1cc(NC(=O)Cn2nc(-c3ccccc3F)ccc2=O)ccc1-n1cnnn1	0	0	72	0	0	0
O=C1/C(=C/c2c[nH]c3ccccc23)CCC/C1=C\c1c[nH]c2ccccc12	84.1	0	0	0	0	0
Cc1cc(N/N=C/c2ccc([N+](=O)[O-])o2)nc2ccccc12	83	0	0	0	0	0
COc1ccc2[nH]c(CN3CCC(CO)(CCOc4ccccc4)CC3)c(C)c2c1	88	0	0	0	0	0
COC(=O)Cc1[nH]n(-c2nc3ccccc3s2)c(=O)c1C(C)=Nc1ccc(C)cc1	0	0	107	0	0	0
CCOCCCNC(=O)CN1C(=O)NC(Cc2c[nH]c3ccccc23)C1=O (configuration not stated)	-	-	-	0	0	0
Oc1c(CN2CCCCC2)cc(COCc2ccccc2)c2cccnc12	100.5	0	-	0	71.8	0
O=C(c1ccc2c(=O)n(Cc3ccc(Cl)cc3)c(=S)[nH]c2c1)N1CCOCC1	-	-	-	0	0	0
CC(=O)Nc1ccc(-n2nnnc2SCC(=O)Nc2cccc(NC(=O)c3ccco3)c2)cc1	-	0	0	0	0	0
CC(C)Cc1nc(N2CCCCC2)c(C#N)c2c1CCC2	0	0	0	0	0	0

Screening results from PubChem.
